From publication PMC3312100 (Frontiers in Systems Neuroscience, 2012)
Entries after “also recorded” stand apart in the source; their conditions may differ.

Tests used:
[1] = biological target: human histamine H3 receptor (Homo sapiens, UniProt Q9Y5N1); assay: [3H]Nα-methylhistamine competition binding assay, membranes of HEK-293 cells; conditions: for Selectivity for hH3R over hH1R and hH4R (in words): comparison of Ki values of Table 1
Summary of the method: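 Membranes came from HEK-293 cells stably expressing recombinant hH3R, with protein measured by Bradford. They were incubated with 2 nM [3H]Nα-methylhistamine and test compound from 0.01 nM to 100 μM at seven concentrations. Non-specific binding was defined with 10 μM pitolisant. Values are means of at least three independent experiments, each in triplicate.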

[2] = Fluorescence characterization; assay type: physicochemical; conditions: for Fluorescence emission intensity (in words): Figure 2, Appendix
Summary of the method: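 Test compound was dissolved at 10 mM in buffer (12.5 mM MgCl2, 100 mM NaCl, 75 mM Tris/HCl, pH 7.4). Absorption and emission spectra were recorded on a fluorometer at room temperature. Emission spectra used 405 nm excitation.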

Chain of human histamine H3 receptor (Q9Y5N1 whole entry): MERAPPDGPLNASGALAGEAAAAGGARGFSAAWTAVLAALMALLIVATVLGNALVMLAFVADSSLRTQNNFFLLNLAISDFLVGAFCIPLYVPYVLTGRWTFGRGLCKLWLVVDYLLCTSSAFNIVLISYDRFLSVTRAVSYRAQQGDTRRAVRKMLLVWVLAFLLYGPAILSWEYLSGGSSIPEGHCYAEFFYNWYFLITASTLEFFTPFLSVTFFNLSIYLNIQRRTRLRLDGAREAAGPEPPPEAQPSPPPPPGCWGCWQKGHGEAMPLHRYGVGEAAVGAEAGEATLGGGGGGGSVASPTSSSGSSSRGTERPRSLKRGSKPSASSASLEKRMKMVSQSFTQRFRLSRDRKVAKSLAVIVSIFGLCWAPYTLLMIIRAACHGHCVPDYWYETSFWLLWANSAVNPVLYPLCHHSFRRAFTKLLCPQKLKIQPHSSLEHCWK

| Compound | Selectivity for hH3R over hH1R and hH4R (in words) [1] | Area of the fluorescence spectrum of emission [2] | Fluorescence emission intensity (in words) [2] | Affinity at the human histamine H3 receptor (in words) [1] |
| --- | --- | --- | --- | --- |
| O=C1CCCc2ccc(OCc3ccc(OCCCN4CCCCC4)cc3)cc21 [Compound 8, 7-(4-(3-(Piperidin-1-yl)propoxy)benzyloxy)-1-tetralone] | one of the highest selectivity | – | – | – |
| CN(C)c1ccc(/C=C2\CCc3ccc(OCc4ccc(OCCCN5CCCCC5)cc4)cc3C2=O)cc1 [Compound 10, (E)-2-(4-(Dimethylamino)benzylidene)-7-(4-(3-(piperidin-1-yl)propoxy)benzyloxy)-1-tetralone] | – | yellow area | – | – |
| CN(C)c1ccc(/C=C2\CCc3cc(OCc4ccc(OCCCN5CCCCC5)cc4)ccc3C2=O)cc1 [Compound 9, (E)-2-(4-(Dimethylamino)benzylidene)-6-(4-(3-(piperidin-1-yl)propoxy)benzyloxy)-1-tetralone] | most selective compound in the fluorescent chalcone series; also recorded: most human histamine H3 receptor selective | yellow area | most intense compound; also recorded: highest intensity of all synthesized compounds | highest affinity |
| CN(C)c1ccc(/C=C/C=C2\CCc3cc(OCCCN4CCCCC4)ccc3C2=O)cc1 [Compound 5, (E)-2-((E)-3-(4-(Dimethylamino)phenyl)allylidene)-6-(3-(piperidin-1-yl)propoxy)-1-tetralone] | less selective chalcone; also recorded: not as selective as compound 9 | – | emits more intensive | – |
| CN(C)c1ccc(/C=C2\CCc3ccc(OCCCN4CCCCC4)cc3C2=O)cc1 [Compound 4, (E)-2-(4-(Dimethylamino)benzylidene)-7-(3-(piperidin-1-yl)propoxy)-1-tetralone] | – | yellow area | – | – |
| CN(C)c1ccc(/C=C2\CCc3cc(OCCCN4CCCCC4)ccc3C2=O)cc1 [Compound 3, (E)-2-(4-(Dimethylamino)benzylidene)-6-(3-(piperidin-1-yl)propoxy)-1-tetralone] | – | yellow area | – | – |
